# In ChEMBL document CHEMBL4257478, “Design, synthesis and evaluation of (R)-3-(7-(methyl(7H-pyrrolo[2,3-d]pyrimidin-4-yl)amino)-5-azaspiro[2.4]heptan-5-yl)-3-oxopropanenitrile as a JAK1-selective inhibitor” (Medchemcomm, 2018):
# The source made the active and inactive calls. The calls are words filed in the database; no cut-off is given here.
# What was measured:
# [1] = target: Tyrosine-protein kinase JAK2 (Homo sapiens, UniProt O60674); experiment: Inhibition of human JAK2 at 1 uM using KTFCGTPEYLAPEVRREPRILSEEEQEMFRDFDYIADWC as substrate after 40 mins in presence of [gamma-33P-ATP] by scintillation counting method relative to control
# [2] = target: T1, Tyrosine-protein kinase JAK1 (Homo sapiens, UniProt P23458); experiment: Inhibition of human JAK1 at 1 uM using GEEPLYWSFPAKKK as substrate after 40 mins in presence of [gamma-33P-ATP] by scintillation counting method relative to control
# [3] = Cmax in Sprague-Dawley rat at 10 mg/kg, po after 0.25 to 24 hrs by LC-MS/MS method; format: ADME, organism-based; set-up: dose 10 mg/kg, route oral; conditions: in vivo
# In short: (§1)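 Male Sprague Dawley rats, 7-8 weeks old, n=4 per group. IV dose 5 mg/kg free base in 10% ethanol/90% PEG400; oral dose 10 mg/kg as corn oil suspension after 16 h fast. Blood taken 0.08-24 h (IV) or 0.25-24 h (PO). Plasma diluted in acetonitrile with internal standard, analysed by LC-MS/MS, parameters by non-compartmental analysis.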
# [4] = Half life in Sprague-Dawley rat at 5 mg/kg, iv after 0.08 to 24 hrs by LC-MS/MS method; format: ADME, organism-based; conditions: in vivo; in short: as §1
# [5] = Half life in Sprague-Dawley rat at 10 mg/kg, po after 0.25 to 24 hrs by LC-MS/MS method; format: ADME, organism-based; conditions: in vivo; in short: as §1
# [6] = Tmax in Sprague-Dawley rat at 10 mg/kg, po after 0.25 to 24 hrs by LC-MS/MS method; format: ADME, organism-based; conditions: in vivo
# In short: (§2)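 Male Sprague Dawley rats, 7–8 weeks old, n=4, fasted 16 h. Free base given at 10 mg/kg po as a corn oil suspension (5 mL/kg); a 5 mg/kg iv arm used 10% ethanol/90% PEG400. Plasma sampled 0.25–24 h, acetonitrile-precipitated with internal standard, and measured by LC-MS/MS. Parameters derived by non-compartmental analysis.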
# Rattus norvegicus [7] = experiment: AUC (0 to t) in Sprague-Dawley rat at 10 mg/kg, po after 0.25 to 24 hrs by LC-MS/MS method; format: ADME, organism-based; set-up: time lower 0.25 hr, dose 10 mg/kg, time upper 24 hr, route oral; conditions: in vivo; in short: as §1
# Rattus norvegicus [8] = experiment: AUC (0 to infinity) in Sprague-Dawley rat at 5 mg/kg, iv after 0.08 to 24 hrs by LC-MS/MS method; format: ADME, organism-based; set-up: dose 5 mg/kg, time infinity, route intravenous; conditions: in vivo; in short: as §1
# Rattus norvegicus [9] = experiment: AUC (0 to infinity) in Sprague-Dawley rat at 10 mg/kg, po after 0.25 to 24 hrs by LC-MS/MS method; format: ADME, organism-based; set-up: dose 10 mg/kg, route oral, time infinity; conditions: in vivo; in short: as §1
# [10] = MRT in Sprague-Dawley rat at 5 mg/kg, iv after 0.08 to 24 hrs by LC-MS/MS method; format: ADME, organism-based; conditions: in vivo; in short: as §1
# Rattus norvegicus [11] = experiment: AUC (0 to t) in Sprague-Dawley rat at 5 mg/kg, iv after 0.08 to 24 hrs by LC-MS/MS method; format: ADME, organism-based; set-up: time upper 24 hr, time lower 0.08 hr, dose 5 mg/kg, route intravenous; conditions: in vivo; in short: as §1
# [12] = Oral bioavailability in Sprague-Dawley rat at 10 mg/kg after 0.25 to 24 hrs by LC-MS/MS method; format: ADME, organism-based; conditions: in vivo; in short: as §2
# [13] = MRT in Sprague-Dawley rat at 10 mg/kg, po after 0.25 to 24 hrs by LC-MS/MS method; format: ADME, organism-based; conditions: in vivo; in short: as §1
# Mus musculus [14] = experiment: Antiarthritic activity in collagen-induced DBA1/J mouse arthritis model assessed as decrease in ratio of bone surface to bone volume of right hind ankle joint at 100 mg/kg, po qd measured on day 19 by micro-CT analysis; format: functional, organism-based
# In short: (§3)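 Male DBA1/J mice, 6 weeks old, immunized s.c. at the tail base with type II collagen (2 mg/mL) in complete Freund's adjuvant (1:1, 0.1 mL), then boosted at day 21 with collagen in incomplete Freund's adjuvant. Clinical scores taken twice weekly for 18 days; serum IL-6 and TNF-α measured after autopsy; right hind ankle assessed by histopathology and by micro-CT for bone surface/volume.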
# Mus musculus [15] = experiment: Antiarthritic activity in collagen-induced DBA1/J mouse arthritis model assessed as decrease in clinical arthritis score at 100 mg/kg, po qd measured twice weekly for 18 days; format: functional, organism-based; in short: as §3
# Rattus norvegicus [16] = experiment: Antiarthritic activity in adjuvant-induced SPF LEW/SsNSlc rat arthritis model assessed as paw thickness at 20 mg/kg, po qd measured on day 14; format: functional
# In short: (§4)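 Lewis rats were 10 weeks old after 2 weeks acclimation. Immunized s.c. at the tail base with 0.1 mL complete Freund's adjuvant containing 10 mg/mL heat-killed mycobacterium. From day 12 post-immunization (day 1), n=10 per group, oral dosing once daily for 14 days, vehicle corn oil. Clinical score and hind paw measured twice weekly.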
# Mus musculus [17] = experiment: Antiarthritic activity in collagen-induced DBA1/J mouse arthritis model assessed as decrease in paw volume at 100 mg/kg, po qd measured on day 1 and 15 by plethysmometer
# Mus musculus [18] = experiment: Antiarthritic activity in collagen-induced DBA1/J mouse arthritis model assessed as decrease in serum IL-6 levels at 100 mg/kg, po qd measured on day 19 by ELISA; format: functional, organism-based; in short: as §3
# Rattus norvegicus [19] = experiment: Antiarthritic activity in adjuvant-induced SPF LEW/SsNSlc rat arthritis model assessed as decrease in clinical arthritis score at 20 mg/kg, po qd measured on day 14; format: functional, organism-based; in short: as §4
# Mus musculus [20] = experiment: Antiarthritic activity in collagen-induced DBA1/J mouse arthritis model assessed as decrease in articular surface cartilage thickness in right hind ankle joints at 100 mg/kg, po qd measured on day 19 by hematoxylin-eosin staining-based assay; format: functional, organism-based; in short: as §3
# Mus musculus [21] = experiment: Antiarthritic activity in collagen-induced DBA1/J mouse arthritis model assessed as decrease in right hind ankle joint thickness at 100 mg/kg, po qd measured on day 19 by hematoxylin-eosin staining-based assay; format: functional, organism-based; in short: as §3
# Mus musculus [22] = experiment: Antiarthritic activity in collagen-induced DBA1/J mouse arthritis model assessed as decrease in infiltration of inflammatory cells in right hind ankle joints at 100 mg/kg, po qd measured on day 19 by hematoxylin-eosin staining-based assay; format: functional, organism-based; in short: as §3
# Mus musculus [23] = experiment: Antiarthritic activity in collagen-induced DBA1/J mouse arthritis model assessed as decrease in serum TNF-alpha levels at 100 mg/kg, po qd measured on day 19 by ELISA; format: functional, organism-based; in short: as §3
# [24] = target: T2, Tyrosine-protein kinase JAK3 (Homo sapiens) (UniProt P52333); conditions: 10 uM
# T2 sequence (whole entry): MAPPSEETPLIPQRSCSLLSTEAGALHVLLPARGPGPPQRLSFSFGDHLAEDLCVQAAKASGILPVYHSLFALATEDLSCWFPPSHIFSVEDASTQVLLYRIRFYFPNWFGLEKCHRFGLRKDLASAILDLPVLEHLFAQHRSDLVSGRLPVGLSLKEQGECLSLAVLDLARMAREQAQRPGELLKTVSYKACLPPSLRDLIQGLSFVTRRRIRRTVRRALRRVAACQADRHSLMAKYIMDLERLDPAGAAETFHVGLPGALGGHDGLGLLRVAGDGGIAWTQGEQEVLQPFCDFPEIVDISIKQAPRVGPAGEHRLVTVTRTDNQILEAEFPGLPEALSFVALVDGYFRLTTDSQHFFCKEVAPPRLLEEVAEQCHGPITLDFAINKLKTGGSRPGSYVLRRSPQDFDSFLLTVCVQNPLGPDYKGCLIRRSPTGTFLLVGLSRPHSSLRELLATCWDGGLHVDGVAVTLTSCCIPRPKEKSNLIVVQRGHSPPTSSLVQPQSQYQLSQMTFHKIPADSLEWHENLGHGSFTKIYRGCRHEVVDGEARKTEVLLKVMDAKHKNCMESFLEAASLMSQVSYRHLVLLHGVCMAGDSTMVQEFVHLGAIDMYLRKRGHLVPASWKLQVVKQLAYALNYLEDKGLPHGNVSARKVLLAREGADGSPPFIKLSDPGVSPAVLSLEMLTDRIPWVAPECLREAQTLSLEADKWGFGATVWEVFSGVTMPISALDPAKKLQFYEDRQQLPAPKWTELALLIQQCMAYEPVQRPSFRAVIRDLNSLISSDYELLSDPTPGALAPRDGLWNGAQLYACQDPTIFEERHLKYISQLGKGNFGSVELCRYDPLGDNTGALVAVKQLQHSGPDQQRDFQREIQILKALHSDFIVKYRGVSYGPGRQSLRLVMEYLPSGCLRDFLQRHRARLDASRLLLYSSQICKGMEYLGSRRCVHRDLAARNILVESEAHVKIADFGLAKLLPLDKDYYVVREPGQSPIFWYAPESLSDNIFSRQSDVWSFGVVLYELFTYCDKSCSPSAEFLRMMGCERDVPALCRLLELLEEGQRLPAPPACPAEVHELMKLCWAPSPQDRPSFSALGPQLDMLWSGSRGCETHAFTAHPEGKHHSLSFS
# [25] = target: T1, Tyrosine-protein kinase JAK1; conditions: 10 uM
# Mus musculus [26] = experiment: Antiarthritic activity in collagen-induced DBA1/J mouse arthritis model assessed as decrease in infiltration of inflammatory cells in right hind ankle joints administered as po qd measured on day 19 by hematoxylin-eosin staining-based assay; format: functional, organism-based; in short: as §3
# Mus musculus [27] = experiment: Antiarthritic activity in collagen-induced DBA1/J mouse arthritis model assessed as decrease in serum IL-6 levels administered as po qd measured on day 19 by ELISA; format: functional, organism-based; in short: as §3
# Mus musculus [28] = experiment: Antiarthritic activity in collagen-induced DBA1/J mouse arthritis model assessed as decrease in clinical arthritis score administered as po qd measured twice weekly for 18 days; format: functional, organism-based; in short: as §3
# Mus musculus [29] = experiment: Antiarthritic activity in collagen-induced DBA1/J mouse arthritis model assessed as decrease in right hind ankle joint thickness administered as po qd measured on day 19 by hematoxylin-eosin staining-based assay; format: functional, organism-based; in short: as §3
# Mus musculus [30] = experiment: Antiarthritic activity in collagen-induced DBA1/J mouse arthritis model assessed as decrease in articular surface cartilage thickness in right hind ankle joints administered as po qd measured on day 19 by hematoxylin-eosin staining-based assay; format: functional, organism-based; in short: as §3
# Mus musculus [31] = experiment: Antiarthritic activity in collagen-induced DBA1/J mouse arthritis model assessed as decrease in ratio of bone surface to bone volume of right hind ankle joint administered as po qd measured on day 19 by micro-CT analysis; format: functional, organism-based; in short: as §3
# [32] = target: Non-receptor tyrosine-protein kinase TYK2 (Homo sapiens) (UniProt P29597); conditions: 10 uM
# Mus musculus [33] = experiment: Antiarthritic activity in collagen-induced DBA1/J mouse arthritis model assessed as decrease in paw volume administered as po qd measured on day 1 and 15 by plethysmometer
# Homo sapiens = species on record: Homo sapiens; experiment: Selectivity index, ratio of IC50 for human JAK2 to IC50 for human JAK1
# In short: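 Kinase activity assays run as a commercial service at Km ATP; IC50 values fitted from concentration-response data; ratio of JAK2 to JAK1 IC50.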
# Rattus norvegicus [34] = experiment: Antiarthritic activity in adjuvant-induced SPF LEW/SsNSlc rat arthritis model assessed as decrease in clinical arthritis score at 5 to 20 mg/kg, po qd measured on day 14; format: functional, organism-based; in short: as §4
# T1 sequence (P23458 whole entry): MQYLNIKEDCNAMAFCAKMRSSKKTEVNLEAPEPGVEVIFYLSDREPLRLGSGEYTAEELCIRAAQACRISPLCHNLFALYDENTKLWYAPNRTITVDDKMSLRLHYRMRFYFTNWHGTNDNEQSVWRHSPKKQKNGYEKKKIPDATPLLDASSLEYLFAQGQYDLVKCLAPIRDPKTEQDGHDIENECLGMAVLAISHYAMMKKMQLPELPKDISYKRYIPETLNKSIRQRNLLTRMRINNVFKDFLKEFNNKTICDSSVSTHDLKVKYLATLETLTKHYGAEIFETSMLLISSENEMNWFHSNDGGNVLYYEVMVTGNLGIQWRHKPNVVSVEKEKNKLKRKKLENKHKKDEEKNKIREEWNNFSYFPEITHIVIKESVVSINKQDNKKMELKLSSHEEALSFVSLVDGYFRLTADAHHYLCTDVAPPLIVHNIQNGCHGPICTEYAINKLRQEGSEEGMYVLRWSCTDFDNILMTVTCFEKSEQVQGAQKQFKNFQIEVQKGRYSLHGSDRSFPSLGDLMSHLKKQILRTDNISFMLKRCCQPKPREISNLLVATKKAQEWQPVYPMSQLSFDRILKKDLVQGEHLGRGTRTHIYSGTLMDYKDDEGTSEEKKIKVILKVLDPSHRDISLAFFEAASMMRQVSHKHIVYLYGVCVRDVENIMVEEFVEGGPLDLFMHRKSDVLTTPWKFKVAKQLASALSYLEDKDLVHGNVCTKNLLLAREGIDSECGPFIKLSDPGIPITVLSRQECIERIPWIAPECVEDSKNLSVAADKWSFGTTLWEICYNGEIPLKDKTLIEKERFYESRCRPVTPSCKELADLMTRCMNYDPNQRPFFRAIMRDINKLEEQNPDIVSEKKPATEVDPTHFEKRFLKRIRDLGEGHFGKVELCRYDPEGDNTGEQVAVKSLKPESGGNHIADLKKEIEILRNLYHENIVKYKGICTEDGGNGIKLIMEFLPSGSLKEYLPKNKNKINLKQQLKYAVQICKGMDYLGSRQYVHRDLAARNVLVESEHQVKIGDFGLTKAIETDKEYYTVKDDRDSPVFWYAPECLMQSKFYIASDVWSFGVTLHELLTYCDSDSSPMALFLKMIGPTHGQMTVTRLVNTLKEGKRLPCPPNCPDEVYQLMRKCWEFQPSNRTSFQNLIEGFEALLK
# Chain of Non-receptor tyrosine-protein kinase TYK2 (Homo sapiens) (P29597 whole entry): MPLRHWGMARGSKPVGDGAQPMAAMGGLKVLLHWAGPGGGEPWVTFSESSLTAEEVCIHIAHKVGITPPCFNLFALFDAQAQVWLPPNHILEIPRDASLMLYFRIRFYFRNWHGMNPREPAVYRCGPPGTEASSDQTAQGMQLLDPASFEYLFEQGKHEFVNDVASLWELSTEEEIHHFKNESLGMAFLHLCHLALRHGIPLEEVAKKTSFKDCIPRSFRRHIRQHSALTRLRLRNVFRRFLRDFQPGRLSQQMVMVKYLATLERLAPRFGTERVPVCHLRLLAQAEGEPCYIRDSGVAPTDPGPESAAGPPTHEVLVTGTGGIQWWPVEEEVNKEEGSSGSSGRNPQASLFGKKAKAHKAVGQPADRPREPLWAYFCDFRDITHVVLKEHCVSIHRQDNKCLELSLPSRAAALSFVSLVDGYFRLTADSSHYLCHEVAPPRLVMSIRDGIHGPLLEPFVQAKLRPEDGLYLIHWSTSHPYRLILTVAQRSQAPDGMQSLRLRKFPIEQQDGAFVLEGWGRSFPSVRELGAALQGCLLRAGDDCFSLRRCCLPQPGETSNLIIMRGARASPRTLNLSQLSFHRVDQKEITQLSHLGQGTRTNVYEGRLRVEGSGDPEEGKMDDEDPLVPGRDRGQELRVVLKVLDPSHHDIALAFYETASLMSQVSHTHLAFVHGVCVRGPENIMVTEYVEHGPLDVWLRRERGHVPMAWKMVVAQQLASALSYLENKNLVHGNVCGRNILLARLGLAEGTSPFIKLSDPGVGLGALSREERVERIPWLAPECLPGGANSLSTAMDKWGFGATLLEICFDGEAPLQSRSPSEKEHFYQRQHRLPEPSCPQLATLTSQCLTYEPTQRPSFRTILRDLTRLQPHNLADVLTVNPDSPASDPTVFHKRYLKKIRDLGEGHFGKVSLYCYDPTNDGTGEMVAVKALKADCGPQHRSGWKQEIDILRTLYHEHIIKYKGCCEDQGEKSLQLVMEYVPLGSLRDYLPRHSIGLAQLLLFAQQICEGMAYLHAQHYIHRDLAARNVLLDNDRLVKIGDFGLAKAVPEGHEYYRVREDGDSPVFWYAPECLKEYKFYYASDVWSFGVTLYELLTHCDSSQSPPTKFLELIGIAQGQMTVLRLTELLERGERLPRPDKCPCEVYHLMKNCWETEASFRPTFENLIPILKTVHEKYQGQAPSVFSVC
# Chain of Tyrosine-protein kinase JAK2 (O60674 whole entry): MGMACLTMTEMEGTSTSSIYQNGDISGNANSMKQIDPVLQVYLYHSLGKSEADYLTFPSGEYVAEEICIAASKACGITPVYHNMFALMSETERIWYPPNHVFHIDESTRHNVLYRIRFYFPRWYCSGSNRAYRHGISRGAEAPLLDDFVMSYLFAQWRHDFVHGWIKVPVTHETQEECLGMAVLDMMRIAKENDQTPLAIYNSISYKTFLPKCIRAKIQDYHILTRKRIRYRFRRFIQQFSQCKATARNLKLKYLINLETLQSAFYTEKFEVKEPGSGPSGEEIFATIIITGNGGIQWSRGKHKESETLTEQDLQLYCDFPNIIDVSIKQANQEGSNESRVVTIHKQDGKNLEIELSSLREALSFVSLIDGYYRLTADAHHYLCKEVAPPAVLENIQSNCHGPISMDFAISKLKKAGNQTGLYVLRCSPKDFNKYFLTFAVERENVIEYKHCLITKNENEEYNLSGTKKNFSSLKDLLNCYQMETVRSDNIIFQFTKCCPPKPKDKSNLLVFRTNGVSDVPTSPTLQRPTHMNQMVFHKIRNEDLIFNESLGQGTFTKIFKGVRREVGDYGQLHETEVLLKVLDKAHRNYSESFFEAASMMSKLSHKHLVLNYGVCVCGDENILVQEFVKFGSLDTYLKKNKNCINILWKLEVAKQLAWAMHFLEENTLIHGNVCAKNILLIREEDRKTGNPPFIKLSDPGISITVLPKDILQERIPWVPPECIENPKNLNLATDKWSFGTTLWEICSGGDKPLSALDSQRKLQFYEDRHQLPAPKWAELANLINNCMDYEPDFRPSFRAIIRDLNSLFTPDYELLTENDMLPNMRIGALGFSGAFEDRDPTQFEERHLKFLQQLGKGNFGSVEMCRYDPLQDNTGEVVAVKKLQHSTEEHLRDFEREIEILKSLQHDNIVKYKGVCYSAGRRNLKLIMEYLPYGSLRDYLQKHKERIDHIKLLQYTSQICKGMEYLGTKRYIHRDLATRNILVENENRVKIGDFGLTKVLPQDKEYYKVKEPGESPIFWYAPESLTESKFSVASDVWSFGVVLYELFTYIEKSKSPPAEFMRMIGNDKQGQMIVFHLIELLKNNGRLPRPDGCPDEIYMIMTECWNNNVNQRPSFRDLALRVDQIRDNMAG
smiles,measurement,setting,value
N#CCC(=O)NC1CN(c2ncnc3[nH]ccc23)CC12CC2 (stereo unspecified),inhibition at 1 µM,[1],10%
same,inhibition,[2],6%
CN(c1ncnc2[nH]ccc12)[C@H]1CN(C(=O)CC#N)CC12CC2.O=C(O)CC(O)(CC(=O)O)C(=O)O,Cmax,[3],1200 ng/mL
same,half-life,[4],4.3 h
same,half-life,[5],3.6 h
same,Tmax,[6],0.5 h
same,AUCt,Rattus norvegicus [7],2400 ng·h/mL
same,AUC,Rattus norvegicus [8],2000 ng·h/mL
same,AUC,Rattus norvegicus [9],2400 ng·h/mL
same,MRT,[10],1.2 h
same,AUCt,Rattus norvegicus [11],2000 ng·h/mL
same,bioavailability,[12],58%
same,MRT,[13],2.3 h
O=C(Nc1nc2cccc(-c3ccc(CN4CCS(=O)(=O)CC4)cc3)n2n1)C1CC1 [FILGOTINIB],Activity,Mus musculus [14],Active
same,Activity,Mus musculus [15],Active
same,Activity,Rattus norvegicus [16],10.32 mm
same,Activity,Mus musculus [17],Active
same,Activity,Mus musculus [18],Active
same,Activity,Rattus norvegicus [19],Active
same,Activity,Mus musculus [20],Active
same,Activity,Mus musculus [21],Active
same,Activity,Mus musculus [22],Active
same,Activity,Mus musculus [23],Active
CN(c1ncnc2[nH]ccc12)[C@H]1CN(C(=O)CC#N)CC12CC2,inhibition,[24],90%
same,inhibition,[25],90%
same,Activity,Mus musculus [26],Dose-dependent effect
same,Activity,Mus musculus [27],Dose-dependent effect
same,Activity,Mus musculus [28],Dose-dependent effect
same,Activity,Mus musculus [29],Dose-dependent effect
same,Activity,Mus musculus [30],Dose-dependent effect
same,Activity,Mus musculus [31],Dose-dependent effect
same,inhibition,[32],90%
same,Activity,Mus musculus [33],Dose-dependent effect
same,Ratio IC50,Homo sapiens,48
same,Activity,Rattus norvegicus [34],Active
CN(c1ncnc2[nH]ccc12)[C@H]1CN(C(=O)CC#N)CC12CC2.Cl,Cmax,[3],1300 ng/mL
same,half-life,[4],0.6 h
same,half-life,[5],1.1 h
same,Tmax,[6],0.4 h
same,AUCt,Rattus norvegicus [7],2400 ng·h/mL
same,AUC,Rattus norvegicus [8],1900 ng·h/mL
same,AUC,Rattus norvegicus [9],2400 ng·h/mL
same,MRT,[10],0.7 h
same,AUCt,Rattus norvegicus [11],1800 ng·h/mL
same,bioavailability,[12],65%
same,MRT,[13],1.6 h
